NadD inh: inhibitors of Staphylococcus aureus NadD | purified NadD enzyme, colorimetric absorbance read-out | inhibition, % at 20 µM | hit rate 0.78% among 360,000; in the data active means inhibition above about 26%
VIM-2 inhibitor: blocks Pseudomonas aeruginosa VIM-2 metallo-beta-lactamase; AID 1527; hit rate 0.89% among 290,000; inhibition, % at 5.6 µM; purified VIM-2, nitrocefin hydrolysis, epi-absorbance fluorescence;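 active means inhibition above the mean of all tested compounds plus 3 SD, cutoff set per screening run, cut at about 7.5% in these data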;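 further: red hydrolysis product quenches plate fluorescence so inhibitors raise well fluorescence; 0% = enzyme with DMSO and 100% = DMSO without enzyme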
core dimer inh: HCV core protein dimerization inhibition; inhibition, % at 5 µM; hit rate 0.33% among 300,000; TR-FRET GST/Flag-core106 dimerization, 1536-well; AID 1899;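 active means inhibition above the mean of all tested compounds plus 3 SD, set per screening campaign, cut at about 45% in these data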
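Material: Tagged HCV core106 pair (GST and Flag) | Amount: GST-core106 13.5 nM, Flag-core106 17 nM | Medium: KF-containing HEPES buffer, pH 7.45, DTT, CHAPS, BSA | Reagent: Eu donor and XL665 acceptor anti-tag antibodies | Schedule: 4 h at 22.5 °C | Technique: Time-resolved FRET, ex 340 nm, em 617 and 671 nm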
IMP-1 inh: inhibitors of Pseudomonas aeruginosa IMP-1 metallo-beta-lactamase; purified IMP-1, nitrocefin hydrolysis, epi-absorbance fluorescence; inhibition, % at 5.6 µM; hit rate 0.45% among 290,000;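 active means inhibition above the mean plus 3 SD of all compounds in the same screening run, cut at about 4.5% in these data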;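 further: 0% = IMP-1 with DMSO and 100% = DMSO wells lacking enzyme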
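System – purified recombinant IMP-1 beta-lactamase · Input – IMP-1 dispensed at 0.2 nM · Timing – 15 min preincubation plus 25 min reaction at 25 °C · Signal – Epi-absorbance fluorescence, 480 nm excitation, 530 nm emission · Measure – percent IMP-1 inhibition derived from blank-referenced optical density · Controls – Enzyme-plus-DMSO low control, enzyme-free DMSO high control · Replication – singlicate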
NadD inh conf: confirmation of Staphylococcus aureus NadD inhibitors | shares compounds with NadD inh | inhibition, % at 20 µM | purified S. aureus NadD, colorimetric enzyme assay | hit rate 13% among 2,000; in the data active means inhibition mostly above about 42%, no sharp cut-off; inactive means mostly below about 42%
An asterisk follows results filed as active; nt = not tested or not shown. A selection: hits, their analogues and other compounds. The true share with any hit is near 1.9%.

SMILES	NadD inh	VIM-2 inhibitor	core dimer inh	IMP-1 inh	NadD inh conf
OC(CNCCC1C=Nc2ccccc21)Cn1c2ccc(Cl)cc2c2cc(Cl)ccc21 (stereo not drawn)	34*	-2	1	-3	20
O=C1CC(=C2c3ccccc3-c3ccccc32)C(=O)N1CCCCN1CCN(c2ccccc2)CC1	48*	5	10	2	30
CCCc1cc(C(=O)Nc2cc(OC)ccc2OC)cs1	-6	-1	-4	0	nt
CC/C(C)=N/Nc1nc(-c2cc3cccc(OC)c3oc2=O)cs1	51*	1	37	-1	30
CCCc1c(C(=O)N/N=C/c2ccc(OCc3ccccc3)c(OC)c2)nnn1-c1nonc1N	35*	-3	-5	-4	17
CC(C)Sc1nc2sc3c(c2c2nnc(SCC(=O)NCc4ccco4)n12)CCCC3	38*	-1	45	-3	37
Cc1ccc(NC(=O)NC(=O)COC(=O)c2ccc(O)cc2O)c(C)c1	1	nt	nt	nt	nt
CCOC(=O)COc1ccc2c(C#N)c3ccccn3c2c1	-5	1	nt	0	nt
CC(C)COc1cccc(C(=O)N(C)CC(=O)Nc2cccc3ccccc23)c1	6	nt	nt	nt	nt
Nc1nc(-c2ccc3c(c2)CCCC3)c(CC(=O)O)s1	3	3	nt	1	nt
N#Cc1ccc(C23OCCN2CCn2c3c3ccccc3[n+]2[O-])cc1 (stereo not drawn)	-9	nt	nt	nt	nt
CC(C)C(=O)Nc1nnc(SCC(=O)NCc2ccco2)s1	0	5	4	1	nt
CCOC(=O)c1c(NC(=O)c2ccc(S(=O)(=O)N3CCOCC3)cc2)sc2c1CC(C)(C)NC2(C)C	-13	1	0	-1	nt
CCNc1ccc(Br)cc(C(=O)/C=C/c2ccc(Cl)cc2Cl)c1=O	39*	-3	43	-1	11
CCOc1ccc(CC(=O)Nc2nccs2)cc1OCC	-11	-3	8	-3	nt
CC(=O)[C@@H]1[C@@H]2C(=O)N(c3ccc(F)c(Cl)c3)C(=O)[C@@H]2C2c3ccccc3C=CN21 (stereo partly drawn)	nt	1	32	1	nt
COc1cc2c(C#N)c(N3CCc4ccccc4C3)nc(N)c2c(N)n1	42*	1	45	1	-3
Cc1ccnc(NC(=O)Cc2ccc([N+](=O)[O-])cc2)c1	1	-4	2	-4	nt
O=C1NC[C@H](Cc2ccc(O)cc2)N(C[C@@H]2CCCN2C[C@H](Cc2ccc(O)cc2)N2C[C@H](Cc3ccccc3)N(CC3CCCCCC3)C(=O)C2=O)C1=O	45*	nt	nt	nt	40
Nc1cc(N)cc(C(=O)OCC(=O)Nc2cc(S(=O)(=O)N3CCCCC3)ccc2Cl)c1	31*	-3	11	-5	18
CS(=O)(=O)C1=NSC2=NC(=O)/C(=C\c3ccc(-c4ccccc4)o3)C(=N)N21	nt	-3	-9	-2	nt
ON=C(c1ccccc1)c1ccc2c3c(cccc13)CC2	-10	nt	nt	nt	nt
CC(C)c1ccc(/C=C2\SC(=O)N(CC(=O)NCCCn3ccnc3)C2=O)cc1	34*	7	3	1	-5
COCCCn1c(=O)c2sccc2n2c(CCCC(=O)N3CCN(c4ccccn4)CC3)nnc12	-3	6	3	-3	nt
S=c1[nH]nc(-c2cc(-c3ccccc3)n[nH]2)n1/N=C/c1ccc(Br)s1	43*	-4	12	-4	42
SMILES	NadD inh	VIM-2 inhibitor	core dimer inh	IMP-1 inh	NadD inh conf
C[C@H](CO)N1C[C@H](C)[C@@H](CN(C)Cc2ccncc2)OCCCC[C@H](C)Oc2ccc(NC(=O)CCCN(C)C)cc2C1=O	54*	nt	nt	nt	27
Cc1ccc(/C=c2\sc3nc(-c4ccccc4Br)nn3c2=O)o1	26*	-5	32	-2	10
CCNC(=O)C1(C)CCCN(C(=O)c2nc3ccccc3s2)C1 (stereo not drawn)	1	nt	nt	nt	nt
O=C(NCc1ccc(/C=N\NC(=O)C(=O)Nc2ccccc2Br)o1)C(=O)Nc1ccccc1	36*	-1	29	0	8
Cc1ccc(S(=O)(=O)Nc2ccccc2C(=O)Nc2nc(-c3ccc(F)cc3)cs2)cc1	32*	0	26	-4	48*
O=C(Nc1ccc(Cl)c(Cl)c1)Nc1nnc(-c2ccncc2)s1	61*	-6	87*	-3	9
Oc1csc(Cc2nc(-c3ccc4ccccc4c3)cs2)n1	56*	-2	13	-1	38
Cc1cc(C)n2c(nc3ccccc32)c1C(=O)NN	4	-3	5	-2	nt
COc1ccc(-n2nnnc2C(c2cccs2)N2CCN(C/C=C/c3ccccc3)CC2)cc1 (stereo not drawn)	4	nt	nt	nt	nt
CCN(CC)C(=O)COC(=O)c1cc(-c2ccco2)nc2ccccc12	31*	-2	nt	-3	21
Cc1ccc(S(=O)(=O)c2cn(C)c3cc(N4CCN(C)CC4)c(F)cc3c2=O)cc1	-1	3	-2	-6	nt
CN(C)S(=O)(=O)c1ccc(N2CCCC2)c(C(=O)NC2CCC(O)CC2)c1 (stereo not drawn)	-2	nt	2	nt	nt
COc1ccc(OCCCC(=O)Nc2ncn[nH]2)cc1	-1	-3	2	-3	nt
CC(=O)c1c(O)cc(=O)n(-c2ccccc2)c1-c1ccc(Cl)cc1	4	0	-3	-1	nt
Nc1[nH]c(C(=O)c2ccccc2)c(-c2ccccc2Br)c1C(=O)NCCc1c[nH]c2ccccc12	43*	nt	nt	nt	28
Cc1ccccc1/C=N/n1c(-c2cc(-c3ccccc3)n[nH]2)n[nH]c1=S	53*	-2	6	-5	22
COc1ccc(Cl)cc1N1C(=O)CN(Cc2cc(OC)c(OC)c(OC)c2)C1=S	-1	0	1	-1	nt
COc1ccc(-c2cc(C(F)(F)F)nc(N3CCCCCC3)n2)cc1	1	-2	4	-3	nt
Cc1cc(C(=O)CSc2nc3ccc(Cl)cc3[nH]2)c(C)n1C	34*	-1	8	-3	41
CCN(CC)S(=O)(=O)c1cc(NC(=O)COC(=O)c2ccc(NC(=O)CC#N)cc2)ccc1C	33*	-2	8	-3	14
COc1ccc(/C=N/Nc2nc(-c3cccnc3)nc3ccccc23)cc1OC	-2	5	-1	-1	nt
